Data: ChEMBL document CHEMBL1140829, “1-Aminoindanes as novel motif with potential atypical antipsychotic properties” (Bioorg Med Chem Lett, 2008)

How the values were obtained:
[1] = target: T1, 5-hydroxytryptamine receptor 1A (Homo sapiens) (UniProt P08908); assay: (§1) Displacement of [3H]8OHDPAT from human 5HT1A receptor
T1 sequence (whole entry): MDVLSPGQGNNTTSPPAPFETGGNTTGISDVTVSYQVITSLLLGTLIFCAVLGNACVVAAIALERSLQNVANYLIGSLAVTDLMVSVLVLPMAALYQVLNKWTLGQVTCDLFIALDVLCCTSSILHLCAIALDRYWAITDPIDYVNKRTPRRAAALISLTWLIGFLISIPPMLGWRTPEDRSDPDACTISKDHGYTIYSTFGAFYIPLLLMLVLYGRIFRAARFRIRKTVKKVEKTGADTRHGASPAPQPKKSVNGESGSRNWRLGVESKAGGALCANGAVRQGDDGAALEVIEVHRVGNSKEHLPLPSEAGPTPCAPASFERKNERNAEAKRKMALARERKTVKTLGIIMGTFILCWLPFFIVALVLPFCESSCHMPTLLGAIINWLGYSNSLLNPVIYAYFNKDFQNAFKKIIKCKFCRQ
Summary of the method: (§2)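 Radioligand competition binding on cloned human receptor membranes: [3H]8-OH-DPAT for 5-HT1A; CHO-cell D2L membranes with [3H]spiperone. Membranes plus radioligand with or without varying compound concentrations. Bound and free separated by vacuum filtration; bound counted by liquid scintillation. Concentration–percent inhibition of specific binding fit by nonlinear regression to IC50.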

[2] = target: T2, 5-hydroxytryptamine receptor 1A (Homo sapiens, UniProt P08908); assay: as §1; summary of the method: as §2
T2 sequence (P08908 whole entry): T1 sequence (whole entry)

[3] = target: T3, Alpha-1A adrenergic receptor (Rattus norvegicus, UniProt P43140); assay: Displacement of [3H]prazosin from rat adrenergic alpha1A receptor expressed in fibroblast cells; format: cell-based
T3 sequence (P43140 whole entry): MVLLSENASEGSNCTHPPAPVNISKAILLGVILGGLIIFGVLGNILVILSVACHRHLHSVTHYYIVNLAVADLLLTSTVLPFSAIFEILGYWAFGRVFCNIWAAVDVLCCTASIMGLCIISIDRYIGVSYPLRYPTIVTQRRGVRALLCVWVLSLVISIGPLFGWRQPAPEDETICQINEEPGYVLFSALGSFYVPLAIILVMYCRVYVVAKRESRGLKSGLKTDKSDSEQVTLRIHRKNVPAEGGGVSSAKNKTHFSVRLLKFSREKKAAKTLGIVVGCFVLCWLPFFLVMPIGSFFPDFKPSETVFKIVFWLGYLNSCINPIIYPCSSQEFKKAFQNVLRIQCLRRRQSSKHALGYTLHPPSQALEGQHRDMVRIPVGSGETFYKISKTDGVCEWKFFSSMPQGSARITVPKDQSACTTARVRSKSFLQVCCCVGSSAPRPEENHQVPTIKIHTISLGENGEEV
Summary of the method: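 Cloned rat alpha1a receptor in fibroblast cell membranes; [3H]prazosin as radioligand, incubated with or without a range of compound concentrations. Filtration under vacuum removed free label; bound measured by liquid scintillation counting. Percent inhibition of specific binding vs concentration fit by nonlinear regression for IC50.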

[4] = target: Voltage-gated inwardly rectifying potassium channel KCNH2 (Homo sapiens, UniProt Q12809); assay: Displacement of [3H]dofetilide from human ERG channel expressed in HEK293 cells; format: cell-based
D(2) dopamine receptor [5] = target: T4, D(2) dopamine receptor (Homo sapiens, UniProt P14416); assay: Displacement of [3H]spiperone from human D2L receptor expressed in CHO cells; format: cell-based; summary of the method: as §2
[6] = target: 5-hydroxytryptamine receptor 2A (Homo sapiens, UniProt P28223); assay: Displacement of [3H]ketanserin from human 5HT2A receptor expressed in Swiss 3T3 cells; format: cell-based
Summary of the method: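 Membranes from Swiss 3T3 cells expressing human 5-HT2A, labeled with [3H]ketanserin, incubated with or without varying compound concentrations. Vacuum filtration separated unbound label; bound label read by liquid scintillation. IC50 from nonlinear-regression fit of concentration vs percent inhibition of specific binding. Ki reported as geometric mean of at least three experiments.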

D(2) dopamine receptor [7] = target: T4, D(2) dopamine receptor; assay: Displacement of [3H]spiperone from human D2L receptor expressed in CHO cells at 100 nM; format: cell-based

Voltage-gated inwardly rectifying potassium channel KCNH2, sequence (Q12809 whole entry): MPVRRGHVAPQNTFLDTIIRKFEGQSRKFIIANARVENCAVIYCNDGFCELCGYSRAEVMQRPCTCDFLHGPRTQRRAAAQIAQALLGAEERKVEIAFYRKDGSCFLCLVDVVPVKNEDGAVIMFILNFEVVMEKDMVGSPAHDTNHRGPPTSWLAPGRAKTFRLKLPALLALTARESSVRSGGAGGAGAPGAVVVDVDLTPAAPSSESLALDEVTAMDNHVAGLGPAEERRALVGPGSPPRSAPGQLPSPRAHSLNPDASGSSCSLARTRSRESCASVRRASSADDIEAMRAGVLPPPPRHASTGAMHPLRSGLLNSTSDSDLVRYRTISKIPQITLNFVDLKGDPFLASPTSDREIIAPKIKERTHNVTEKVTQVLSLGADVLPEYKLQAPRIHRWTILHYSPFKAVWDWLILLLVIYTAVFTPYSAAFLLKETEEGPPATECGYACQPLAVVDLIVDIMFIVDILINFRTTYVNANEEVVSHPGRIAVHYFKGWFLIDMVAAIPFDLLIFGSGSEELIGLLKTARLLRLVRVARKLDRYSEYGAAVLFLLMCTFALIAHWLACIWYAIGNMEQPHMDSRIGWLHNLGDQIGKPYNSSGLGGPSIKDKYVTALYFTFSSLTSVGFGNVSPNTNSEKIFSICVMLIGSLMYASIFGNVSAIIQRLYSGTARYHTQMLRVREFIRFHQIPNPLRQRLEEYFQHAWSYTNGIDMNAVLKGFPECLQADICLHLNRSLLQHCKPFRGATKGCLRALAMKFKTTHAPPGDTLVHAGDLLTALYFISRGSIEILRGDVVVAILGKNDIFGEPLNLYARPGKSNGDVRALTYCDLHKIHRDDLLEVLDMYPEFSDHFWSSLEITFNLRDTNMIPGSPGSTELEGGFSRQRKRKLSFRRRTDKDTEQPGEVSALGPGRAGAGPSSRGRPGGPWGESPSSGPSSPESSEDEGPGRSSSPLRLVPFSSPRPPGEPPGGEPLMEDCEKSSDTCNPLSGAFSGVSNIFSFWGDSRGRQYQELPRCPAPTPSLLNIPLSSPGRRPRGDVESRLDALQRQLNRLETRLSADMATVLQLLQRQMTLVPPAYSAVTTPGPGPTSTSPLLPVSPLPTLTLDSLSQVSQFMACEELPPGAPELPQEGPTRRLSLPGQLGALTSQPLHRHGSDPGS
T4 sequence (P14416 whole entry): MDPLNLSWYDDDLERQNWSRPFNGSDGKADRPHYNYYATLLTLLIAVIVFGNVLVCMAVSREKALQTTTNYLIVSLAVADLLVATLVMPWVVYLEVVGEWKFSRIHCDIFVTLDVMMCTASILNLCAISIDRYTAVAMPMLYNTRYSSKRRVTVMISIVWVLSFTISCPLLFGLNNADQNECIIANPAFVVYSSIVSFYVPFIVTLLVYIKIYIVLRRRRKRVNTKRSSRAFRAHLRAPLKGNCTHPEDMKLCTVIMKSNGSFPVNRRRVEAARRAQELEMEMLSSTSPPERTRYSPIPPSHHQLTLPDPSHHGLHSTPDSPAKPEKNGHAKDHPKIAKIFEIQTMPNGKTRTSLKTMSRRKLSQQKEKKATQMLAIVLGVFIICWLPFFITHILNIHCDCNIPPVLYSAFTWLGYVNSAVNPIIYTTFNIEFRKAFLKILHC
5-hydroxytryptamine receptor 2A, sequence (P28223 whole entry): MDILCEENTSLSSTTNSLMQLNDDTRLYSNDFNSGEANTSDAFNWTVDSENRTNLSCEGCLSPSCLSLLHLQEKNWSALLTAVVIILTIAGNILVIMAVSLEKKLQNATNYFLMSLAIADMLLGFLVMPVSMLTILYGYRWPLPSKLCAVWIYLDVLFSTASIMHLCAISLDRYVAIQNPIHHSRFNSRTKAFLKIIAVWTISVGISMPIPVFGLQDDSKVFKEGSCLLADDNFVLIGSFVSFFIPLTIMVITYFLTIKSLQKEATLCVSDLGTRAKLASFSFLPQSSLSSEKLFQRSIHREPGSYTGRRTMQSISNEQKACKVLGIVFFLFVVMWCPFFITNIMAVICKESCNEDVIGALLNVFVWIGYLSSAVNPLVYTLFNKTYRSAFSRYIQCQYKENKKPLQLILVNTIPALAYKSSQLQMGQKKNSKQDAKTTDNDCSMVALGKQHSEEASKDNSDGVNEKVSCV

`CC(=O)NC1CCc2ccc(CCN3CCN(c4nsc5ccccc45)CC3)cc21` (centres undefined) showed an Intrinsic activity [1] of 60%, a Ki [2] of 7.5 nM and a Ki [3] of 1.34 nM. The Ki [4] was 885 nM, the Ki (D(2) dopamine receptor [5]) was 22 nM and the Ki [6] was 0.01 nM.
`O=C(NC1CCc2cc(CCN3CCN(c4nsc5ccccc45)CC3)ccc21)C1CC1` (centres undefined) showed a Ki [2] of 2 nM, a Ki [3] of 0.73 nM and a Ki [4] of 137 nM. It also gave an Activity (D(2) dopamine receptor [7]) of 27% and a Ki [6] of 0.45 nM.
Compound `O=C(NC1CCc2ccc(CCN3CCN(c4nsc5ccccc45)CC3)cc21)c1ccco1` (centres undefined) has a Ki [2] of 7.9 nM, a Ki [3] of 1.38 nM and a Ki [4] of 35 nM. The Ki (D(2) dopamine receptor [5]) was 5 nM and the Ki [6] was 0.55 nM.
For `O=C1Cc2cc(CCN3CCN(c4nsc5ccccc45)CC3)c(Cl)cc2N1` [ZIPRASIDONE], the Ki [2] was 4 nM, the Ki [3] was 0.5 nM and the Activity ([4]; human, hek293) was “Not Active”.
With `NC1CCc2ccc(CCN3CCN(c4nsc5ccccc45)CC3)cc21` (centres undefined) the Intrinsic activity [1] was 60%, the Ki [2] was 2 nM and the Ki [3] was 2.72 nM. It also gave a Ki [4] of 616 nM, a Ki (D(2) dopamine receptor [5]) of 21 nM and a Ki [6] of 0.09 nM.
`CCC(=O)NC1CCc2cc(CCN3CCN(c4nsc5ccccc45)CC3)ccc21` (centres undefined) showed an Intrinsic activity [1] of 60%, a Ki [2] of 2 nM and a Ki [3] of 0.45 nM. For the same compound, the Ki [4] was 184 nM, the Activity (D(2) dopamine receptor [7]) was 21% and the Ki [6] was 0.25 nM.
Work on `CCC(=O)NC1CCc2ccc(CCN3CCN(c4nsc5ccccc45)CC3)cc21` (centres undefined) yielded a Ki [2] of 5 nM, a Ki [3] of 3.03 nM and a Ki [4] of 164 nM. It also gave a Ki (D(2) dopamine receptor [5]) of 34 nM and a Ki [6] of 0.01 nM.
`O=C(NC1CCc2ccc(CCN3CCN(c4nsc5ccccc45)CC3)cc21)c1cccnc1` (centres undefined) gave a Ki [2] of 4.5 nM, a Ki [3] of 3.31 nM and a Ki [4] of 358 nM. It also gave a Ki (D(2) dopamine receptor [5]) of 6 nM and a Ki [6] of 0.95 nM.
In the case of `O=C(NC1CCc2ccc(CCN3CCN(c4nsc5ccccc45)CC3)cc21)C1CC1` (centres undefined), the Intrinsic activity [1] is reported as 60%, the Ki [2] is reported as 12 nM and the Ki [3] is reported as 2.22 nM. For the same compound, the Ki [4] was 35 nM, the Ki (D(2) dopamine receptor [5]) was 21 nM and the Ki [6] was 0.3 nM.
With `CC(=O)NC1CCc2cc(CCN3CCN(c4nsc5ccccc45)CC3)ccc21` (centres undefined) the Intrinsic activity [1] was 60%, the Ki [2] was 1.1 nM and the Ki [3] was 3.18 nM. For the same compound, the Ki [4] was 2200 nM, the Ki (D(2) dopamine receptor [5]) was 15 nM and the Ki [6] was 0.33 nM.
`O=C(NC1CCc2ccc(CCN3CCN(c4nsc5ccccc45)CC3)cc21)c1ccccc1` (centres undefined) was tested, and the Ki [2] was 41.8 nM, the Ki [3] was 10.9 nM and the Ki (D(2) dopamine receptor [5]) was 22 nM. It also gave a Ki [6] of 4.75 nM.
Compound `O=C(NC1CCc2cc(CCN3CCN(c4nsc5ccccc45)CC3)ccc21)C(F)(F)F` (centres undefined) has an Intrinsic activity [1] of 60%, a Ki [2] of 1 nM and a Ki [3] of 0.3 nM. The Ki (D(2) dopamine receptor [5]) was 8 nM and the Ki [6] was 0.15 nM.
In the case of `O=C(NC1CCc2cc(CCN3CCN(c4nsc5ccccc45)CC3)ccc21)c1ccc(F)cc1` (centres undefined), the Intrinsic activity [1] is reported as 60%, the Ki [2] is reported as 7.8 nM and the Ki [3] is reported as 15.6 nM. For the same compound, the Ki [4] was 135 nM, the Ki (D(2) dopamine receptor [5]) was 10 nM and the Ki [6] was 1.65 nM.
For `O=C(CCc1ccccc1)NC1CCc2ccc(CCN3CCN(c4nsc5ccccc45)CC3)cc21` (centres undefined), the Intrinsic activity [1] was 60%, the Ki [2] was 37.2 nM and the Ki [3] was 10.3 nM. The Ki (D(2) dopamine receptor [5]) was 33 nM and the Ki [6] was 0.95 nM.
`CC(C)C(=O)NC1CCc2ccc(CCN3CCN(c4nsc5ccccc45)CC3)cc21` (centres undefined) showed a Ki [2] of 12 nM, a Ki [3] of 3.61 nM and a Ki [4] of 278 nM. For the same compound, the Ki (D(2) dopamine receptor [5]) was 67 nM and the Ki [6] was 0.75 nM.
`O=C(NC1CCc2cc(CCN3CCN(c4nsc5ccccc45)CC3)ccc21)c1cccnc1` (centres undefined) was tested, and the Intrinsic activity [1] was 60%, the Ki [2] was 7.7 nM and the Ki [3] was 17.4 nM. The Ki [4] was 202 nM, the Ki (D(2) dopamine receptor [5]) was 5 nM and the Ki [6] was 0.68 nM.
`O=C(NC1CCc2ccc(CCN3CCN(c4nsc5ccccc45)CC3)cc21)c1ccno1` (centres undefined) gave a Ki [2] of 6.5 nM, a Ki [3] of 1.88 nM and a Ki [4] of 150 nM. It also gave a Ki [6] of 0.08 nM.
`O=C(NC1CCc2ccc(CCN3CCN(c4nsc5ccccc45)CC3)cc21)C(F)(F)F` (centres undefined) was tested, and the Ki [2] was 4.9 nM, the Ki [3] was 1.92 nM and the Ki [4] was 101 nM. The Ki (D(2) dopamine receptor [5]) was 10 nM.
In the case of `O=C(NC1CCc2ccc(CCN3CCN(c4nsc5ccccc45)CC3)cc21)c1ccc(F)cc1` (centres undefined), the Ki [2] is reported as 66.7 nM, the Ki [3] is reported as 10.3 nM and the Ki [4] is reported as 78 nM. The Ki (D(2) dopamine receptor [5]) was 6 nM and the Ki [6] was 2.45 nM.
`O=C(Cc1ccccc1)NC1CCc2ccc(CCN3CCN(c4nsc5ccccc45)CC3)cc21` (centres undefined) showed an Intrinsic activity [1] of 60%, a Ki [2] of 20.9 nM and a Ki [3] of 5.27 nM. For the same compound, the Ki (D(2) dopamine receptor [5]) was 26 nM and the Ki [6] was 0.04 nM.
`O=C(NC1CCc2ccc(CCN3CCN(c4nsc5ccccc45)CC3)cc21)c1ccc(Cl)cc1` (centres undefined) gave an Intrinsic activity [1] of 60%, a Ki [2] of 56 nM and a Ki [3] of 5.64 nM. It also gave a Ki [4] of 166 nM, a Ki (D(2) dopamine receptor [5]) of 5 nM and a Ki [6] of 0.1 nM.
For `CC(C)C(=O)NC1CCc2cc(CCN3CCN(c4nsc5ccccc45)CC3)ccc21` (centres undefined), the Ki [2] was 1 nM, the Ki [3] was 0.49 nM and the Ki [4] was 219 nM. For the same compound, the Activity (D(2) dopamine receptor [7]) was 17% and the Ki [6] was 0.65 nM.
With `CCCC(=O)NC1CCc2ccc(CCN3CCN(c4nsc5ccccc45)CC3)cc21` (centres undefined) the Intrinsic activity [1] was 60%, the Ki [2] was 5.5 nM and the Ki [3] was 3.96 nM. The Ki (D(2) dopamine receptor [5]) was 27 nM and the Ki [6] was 0.45 nM.
Compound `CCCC(=O)NC1CCc2cc(CCN3CCN(c4nsc5ccccc45)CC3)ccc21` (centres undefined) has an Intrinsic activity [1] of 60%, a Ki [2] of 2 nM and a Ki [3] of 0.9 nM. The Ki [4] was 269 nM, the Activity (D(2) dopamine receptor [7]) was 21% and the Ki [6] was 0.5 nM.
In the case of `Cc1ccc(C(=O)NC2CCc3ccc(CCN4CCN(c5nsc6ccccc56)CC4)cc32)cc1` (centres undefined), the Ki [2] is reported as 28.1 nM, the Ki [3] is reported as 13.5 nM and the Ki [4] is reported as 194 nM. It also gave a Ki (D(2) dopamine receptor [5]) of 15 nM and a Ki [6] of 3 nM.
